The values that follow come from ChEMBL document CHEMBL5647697, “Akt inhibition synergizes with polycomb repressive complex 2 inhibition in the treatment of multiple myeloma” (2019).

Calls of active or inactive are those of the source. The rule behind the calls is not given here.

The test system of experiment [1] is NCI-H929. The experiment in a line: Cytotoxicity against human NCI-H929 cells assessed as reduction in cell viability at 0.3125 to 10 micromol/L after 48 hrs by MTS assay. The format is functional, cell-based. As to conditions: dose 0.3125-10 µmol/L. A digest of the protocol: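 Seven myeloma lines (MM.1S, H929, OPM2/BTZ among them) exposed to TAS-117 at increasing concentrations up to 10 μmol/L for 48 h. Viability read by MTS against an untreated control; mean ± SD of triplicates.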
(Tetrazolium dyes change colour on reduction, which living cells bring about.)

In experiment [2] the test system is NCI-H929. Description: Upregulation of FOXO3 in human NCI-H929 cells assessed as enhanced nuclear accumulation at 0.5 micromol/L after 24 hrs by immunofluorescence staining. The format is functional, cell-based. As to conditions: dose 0.5 µmol/L. Summed up: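 MM.1S and H929 cells were treated with or without 0.5 μmol/L TAS-117 for 24 h. Cells were immunostained with anti-FOXO3. Jurkat cells served as positive control and cells without primary antibody as negative control. Read-out was the average fluorescence intensity of the nuclear FOXO3 fraction versus untreated cells.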

Experiment [3] concerns NCI-H929. The experiment in a line: Upregulation of EZH1 mRNA expression in human NCI-H929 cells at 0.03 to 3 micromo/L at 6 to 48 hrs by qRT-PCR analysis. The format is functional, cell-based. As to conditions: dose 0.03-3 µmol/L, time 6-48 hrs. A digest of the protocol:
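EZH1 mRNA was measured by qRT-PCR in MM.1S and H929 cells. Dose series: cells were treated with graded TAS-117 for 24 h. Time course: cells were treated with 3 μmol/L for the indicated times. Fold change is after GAPDH normalization, relative to the untreated control. Data are SD of triplicates.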
On the technique in general: Quantitative PCR measures a nucleic acid by following its amplification.

The test system of experiment [4] is NCI-H929. Description: Induction of apoptosis in human NCI-H929 cells assessed as viable cells at 5 micromol/L incubated for 48 hrs by annexin V/PI staining based flow cytometry (reference value: 95.6%). The class given is functional. To be noted: NCI-H929, 48 h, dose 5 µmol/L, read-out: Activity.
Experiment [5] has as its system MM1.S. Description: Synergistic activity against human MM.1S cells assessed as combination index […] at 0.25 uM incubated for 48 hrs by […]. The class given is functional. A digest of the protocol: (§1)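 Cells were exposed to the EZH2/EZH1 inhibitor (UNC1999 or GSK126) for 72 h in total, with the Akt inhibitor added for the last 48 h. Viability was read by MTS assay relative to untreated control cells, in triplicate. The combination index for each dose pair came from isobologram analysis.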

Experiment [6] deals with OPM-2. The experiment in a line: Synergistic activity against human OPM-2 cells assessed as combination index preincubated in presence of 1.25 uM GSK126 for 72 hrs followed by compound addition at 2.5 uM incubated for 48 hrs by MTT assay. The class given is functional.
The subject of experiment [7] is MM1.S. Description: Downregulation of EZH2 mRNA expression in human MM1.S cells in presence of 5 micromol/L UNC1999 for 72 hrs followed by compound addition at 2 micromol/L incubated for 24 hrs by qRT-PCR analysis. As to conditions: dose 2.0 µmol/L.
The test system of experiment [8] is OPM-2/BTZ. Description: Downregulation of E2F1 mRNA expression in human OPM-2/BTZ cells incubated at 0.3 to 3 micromol/L for 48 hrs by qRT-PCR analysis. The class given is functional, cell-based. As to conditions: dose 0.3-3 µmol/L.
In experiment [9] the test system is MM1.S. Description: Downregulation of CDK2 protein expression in human MM1.S cells incubated at 0.3 to 3 micromol/L for 48 hrs by Western blot analysis. The format is functional, cell-based. As to conditions: dose 0.3-3 µmol/L. Summed up:
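MM.1S and H929 cells given TAS-117 at the indicated doses for 48 h. Protein levels assessed by immunoblot.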

Experiment [10] deals with OPM-2. Description: Synergistic activity against human OPM-2 cells assessed as combination index preincubated in presence of 2.5 uM UNC1999 for 72 hrs followed by compound addition at 5 uM incubated for 48 hrs by MTT assay. The class given is functional.
The test system of experiment [11] is MM1.S. Description: Downregulation of EZH2 mRNA expression in human MM1.S cells transduced with EZH1 at 0.3 micromol/L after 24 hrs by qRT-PCR analysis. To be noted: dose 0.3 µmol/L. The class given is functional, cell-based. A digest of the protocol: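 EZH1-shRNA or shLuc lentivirus-transduced MM.1S cells treated with TAS-117 at the indicated doses for 24 h. EZH2 mRNA by RT-qPCR, fold change normalized to GAPDH.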

For experiment [12], the system named is OPM-2/BTZ. The experiment in a line: Synergistic activity against human OPM-2/BTZ cells assessed as combination index preincubated in presence of 1.25 uM UNC1999 for 72 hrs followed by compound addition at 0.5 uM incubated for 48 hrs by MTT assay. The format is functional.
Experiment [13] deals with OPM-2. The experiment in a line: Synergistic activity against human OPM-2 cells assessed as combination index preincubated in presence of 2.5 uM UNC1999 for 72 hrs followed by compound addition at 1.25 uM incubated for 48 hrs by MTT assay. The format is functional.
The test system of experiment [14] is MM1.S. Description: Upregulation of FOXO3 […] expression in human MM1.S cells assessed as enhanced nuclear accumulation at 1 micromol/L after 24 hrs by immunofluorescence staining. The class given is functional, cell-based. As to conditions: dose 1.0 µmol/L.
The subject of experiment [15] is OPM-2. Description: Synergistic activity against human OPM-2 cells assessed as combination index preincubated in presence of 5 uM GSK126 for 72 hrs followed by compound addition at 2.5 uM incubated for 48 hrs by MTT assay. The class given is functional.
Experiment [16] deals with NCI-H929. Description: Downregulation of EZH2 protein expression in human NCI-H929 cells at 0.3 to 5 micromol/L for 6 to 48 hrs by Western blot analysis. The format is functional, cell-based. As to conditions: dose 0.3-5 µmol/L, time 6-48 hrs. Summed up:
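MM.1S and H929 cells exposed to TAS-117 at the indicated doses for 48 h, or to 5 μmol/L for the indicated times. Immunoblot with GAPDH, Akt and H3 as loading controls; EZH2 quantified relative to GAPDH.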
Background: A western blot detects proteins with antibodies after separation by electrophoresis.

Experiment [17] deals with MM1.S. The experiment in a line: Synergistic activity against human MM.1S cells assessed as combination index […] at 0.125 uM incubated for 48 hrs by […]. The format is functional. A digest of the protocol:
as §1

In experiment [18] the test system is NCI-H929. The experiment in a line: Synergistic activity against human NCI-H929 cells assessed as combination index […] in presence of 5 uM GSK126 […] compound addition at 0.125 uM incubated for 48 hrs by […]. The class given is functional. A digest of the protocol: as §1
Experiment [19] deals with OPM-2/BTZ. Description: Downregulation of EZH2 protein expression in human OPM-2/BTZ cells at 0.3 to 5 micromol/L for 6 to 48 hrs by Western blot analysis. As to conditions: dose 0.3-5 µmol/L, time 6-48 hrs. The class given is functional, cell-based.
The subject of experiment [20] is MM1.S. The experiment in a line: Induction of apoptosis in human MM1.S cells assessed as viable cells preincubated in presence of 5 micromol/L UNC1999 for 48 hrs followed by compound addition at 2 micromol/L incubated for 12 hrs by annexin V/PI staining based flow cytometry (reference value: 88.2%). The format is functional. To be noted: dose 2 µmol/L, at 2 µM.

Experiment [21] relates to OPM-2/BTZ. Description: Synergistic activity against human OPM-2/BTZ cells assessed as combination index preincubated in presence of 1.25 uM GSK126 for 72 hrs followed by compound addition at 0.5 uM incubated for 48 hrs by MTT assay. The format is functional.
For experiment [22], the system named is OPM-2/BTZ. The experiment in a line: Synergistic activity against human OPM-2/BTZ cells assessed as combination index preincubated in presence of 2.5 uM UNC1999 for 72 hrs followed by compound addition at 2 uM incubated for 48 hrs by MTT assay. The class given is functional.
For experiment [23], the system named is NCI-H929. Description: Synergistic activity against human NCI-H929 cells assessed as combination index […] compound addition at 0.25 uM incubated for 48 hrs by […]. The class given is functional. Summed up: as §1
The test system of experiment [24] is OPM-2/BTZ. Description: Synergistic activity against human OPM-2/BTZ cells assessed as combination index preincubated in presence of 2.5 uM GSK126 for 72 hrs followed by compound addition at 1 uM incubated for 48 hrs by MTT assay. The format is functional.

In the case of `C[C@]1(O)C[C@@](N)(c2ccc(-c3nc4n(c3-c3ccccc3)COc3ccncc3-4)cc2)C1` [PIFUSERTIB], the outcome with NCI-H929 [1], in the experiment on NCI-H929 [2], in the experiment with MM1.S [7], in the experiment with OPM-2/BTZ [8], with MM1.S [9] and in the experiment with MM1.S [11] was Active. Further, the outcome in the experiment with MM1.S [14], with NCI-H929 [16] and in the experiment with OPM-2/BTZ [19] was Active. The values for the Activity result with NCI-H929 [3] and in the experiment on MM1.S [20] were “Dose-Dependent Effect” and 33%, respectively. For the same compound, the viability at 5 µM in the experiment with NCI-H929 [4] was determined as 82.7%. Moreover, the CI came to 0.826 in the experiment on MM1.S [5]; 2.465 in the experiment on OPM-2 [6]; 3.1 in the experiment with OPM-2 [10]; 0.74 in the experiment on OPM-2/BTZ [12]; 2.53 with OPM-2 [13]; 2.74 in the experiment on OPM-2 [15]. Also, the CI in the experiment with MM1.S [17] is given as 0.27; in the experiment on NCI-H929 [18], 7.124; in the experiment with OPM-2/BTZ [21], 0.624; in the experiment with OPM-2/BTZ [22], 0.483; in the experiment with NCI-H929 [23] it was 7.428; in the experiment with OPM-2/BTZ [24], 0.359.
